Consider 3 molecules from ChEMBL document CHEMBL2021913, “Synthesis and biological evaluation of some novel thiazole substituted benzotriazole derivatives” (2012).

What all share (assay type): functional
Experiment [1] relates to Escherichia coli. Briefly: Antimicrobial activity against Escherichia coli 2109 at 35 degC after 18 to 24 hrs by NCCLS method based antimicrobial assay. Conditions: for MBC: read-out: MBC99.9.
Experiment [2] deals with Bacillus subtilis. The experiment is described as follows: Antimicrobial activity against Bacillus subtilis 2250 at 128 ug/disc at 35 degC after 24 hrs by agar-well diffusion assay. The essentials:
(§1)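 Agar-well diffusion: 24 h bacterial cultures adjusted to 0.5 McFarland (1.5 × 10⁸ CFU/mL) and mixed into molten Mueller-Hinton agar before pouring. 6 mm wells punched and each filled with 50 µL of compound stock or control. Plates incubated 35 °C for 24 h. Zone of growth inhibition diameter measured with vernier caliper.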

In experiment [3] the test system is Aspergillus niger. The experiment is described as follows: Antimicrobial activity against Aspergillus niger 545 at 35 degC after 48 hrs by CLSI method based antimicrobial assay. Conditions: Aspergillus niger, 545, 48 h; for MFC: read-out: MFC99.9. An outline of the steps:
(§2)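 Broth microdilution following CLSI guidelines over 256 to 1 µg/mL. MIC90 is the lowest concentration completely inhibiting growth. For MFC, 0.1 mL from each tube spread on agar and CFU counted after 48 h at 35 °C; MFC is lowest concentration killing 99.9% of inoculum. MFC/MIC ratio calculated: […], ≤4 as fungicidal.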

In experiment [4] the test system is Staphylococcus aureus. The experiment is described as follows: Antimicrobial activity against Staphylococcus aureus 2079 at 128 ug/disc at 35 degC after 24 hrs by agar-well diffusion assay. The essentials:
as §1
(In general: A growth-free zone around the sample is the usual read-out of agar diffusion tests.)

For experiment [5], the system named is Aspergillus niger. Briefly: Antimicrobial activity against Aspergillus niger 545 at 128 ug/disc at 37 degC after 24 to 72 hrs by agar-well diffusion assay. Conditions: read-out: DIZ. An outline of the steps: (§3)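 Potato dextrose agar base plates overlaid with seeded agar cooled to 40 °C and inoculated with spores from 10-day cultures, final 1 × 10⁶ spores/mL. Compounds dissolved in DMSO at 128 µg/mL and applied on 6 mm filter-paper discs placed on chilled seeded medium. Nystatin positive control, DMSO negative control. Incubation 24–72 h at 37 °C. Inhibition zone diameter read by vernier caliper.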

In experiment [6] the test system is Candida albicans. The experiment is described as follows: Ratio of MFC99.9 to MIC90 for Candida albicans 3471 at 35 degC after 48 hrs by CLSI method based antimicrobial assay. An outline of the steps:
as §2

Experiment [7] deals with Pseudomonas aeruginosa. The experiment is described as follows: Antimicrobial activity against Pseudomonas aeruginosa 2036 at 35 degC after 18 to 24 hrs by NCCLS method based antimicrobial assay. The note with it: for MBC: read-out: MBC99.9.
In experiment [8] the test system is Candida albicans. Briefly: Antimicrobial activity against Candida albicans 3471 at 128 ug/disc at 37 degC after 24 to 72 hrs by agar-well diffusion assay. The note with it: read-out: DIZ. An outline of the steps: as §3
For experiment [9], the system named is Escherichia coli. Briefly: Antimicrobial activity against Escherichia coli 2109 at 128 ug/disc at 35 degC after 24 hrs by agar-well diffusion assay. Conditions: for zone of inhibition at 128 µg/disc: Escherichia coli, 2109, 24 h, read-out: DIZ. The essentials:
as §1

Experiment [10] has as its system Staphylococcus aureus. Briefly: Antimicrobial activity against Staphylococcus aureus 2079 at 35 degC after 18 to 24 hrs by NCCLS method based antimicrobial assay.
For experiment [11], the system named is Pseudomonas aeruginosa. The experiment is described as follows: Antimicrobial activity against Pseudomonas aeruginosa 2036 at 128 ug/disc at 35 degC after 24 hrs by agar-well diffusion assay. Conditions: for zone of inhibition at 128 µg/disc: Pseudomonas aeruginosa, 2036, 24 h, read-out: DIZ. The essentials: as §1
For experiment [12], the system named is Aspergillus niger. The experiment is described as follows: Ratio of MFC99.9 to MIC90 for Aspergillus niger 545 at 35 degC after 48 hrs by CLSI method based antimicrobial assay. The essentials: as §2
Experiment [13] relates to Candida albicans. Briefly: Antimicrobial activity against Candida albicans 3471 at 35 degC after 48 hrs by CLSI method based antimicrobial assay. The note with it: Candida albicans, 3471, 48 h; for MFC: read-out: MFC99.9. The essentials: as §2
Experiment [14] concerns Bacillus subtilis. The experiment is described as follows: Antimicrobial activity against Bacillus subtilis 2250 at 35 degC after 18 to 24 hrs by NCCLS method based antimicrobial assay.

Values after ≈ are worked out from the molar mass of the structure shown. Active and inactive are the calls of the source. No cut-off for these calls is given here.

For the molecule `Fc1ccc(-c2csc(N/N=C(/Cn3nnc4ccccc43)c3ccc(Br)cc3)n2)cc1`, the MIC in [1] is 128 µg/mL (≈ 252 µM); in experiment [3], 32 µg/mL (≈ 63.1 µM); in experiment [7] it was 32 µg/mL (≈ 63.1 µM); in [13] it was 32 µg/mL (≈ 63.1 µM). In addition, the MBC came out at 128 µg/mL (≈ 252 µM) in experiment [1] and 64 µg/mL (≈ 126 µM) in experiment [7]. Moreover, the “diameter of the inhibition zone (DIZ)” value in experiment [2] and in [4] was “inactive” in each case. In addition, the MFC is 64 µg/mL (≈ 126 µM) in experiment [3] and 128 µg/mL (≈ 252 µM) in [13]. Also, the zone of inhibition at 128 µg/disc stood at 17.6 mm in [5], 16.8 mm in experiment [8], 18.7 mm in [9] and 19.8 mm in experiment [11]. Further, the Ratio in [6] came to 4; in [12], 2. Moreover, the MBC99.9 entry in experiment [10] and in experiment [14] was “inactive” each time. In addition, the MIC entry in experiment [10] and in experiment [14] was “inactive” in each case.
Take `O=[N+]([O-])c1ccc(/C(Cn2nnc3ccccc32)=N\Nc2nc(-c3ccc(F)cc3)cs2)cc1`: the MBC99.9 result in [1] and in experiment [14] was “inactive” in each case. The MIC entry in [1] and in experiment [14] was “inactive” each time. Moreover, the “diameter of the inhibition zone (DIZ)” value in [2] and in experiment [9] was “inactive” throughout. Moreover, the MIC in experiment [3] came out at 32 µg/mL (≈ 67.6 µM); in experiment [7] it was 32 µg/mL (≈ 67.6 µM); in [10], 32 µg/mL (≈ 67.6 µM); in experiment [13], 128 µg/mL (≈ 270 µM). In addition, the MFC in experiment [3] came to 64 µg/mL (≈ 135 µM); in [13], 256 µg/mL (≈ 541 µM). The zone of inhibition at 128 µg/disc in experiment [4] (Staphylococcus aureus, 2079, 24 h, read-out: DIZ) amounted to 26.5 mm; in [5] it was 17.8 mm; in [8], 12.2 mm; in experiment [11], 20.7 mm. For the same molecule, the Ratio in experiment [6] and in experiment [12] was 2 in each case. Besides, the values for the MBC in experiment [7] and in [10] (read-out: MBC99.9) were 32 µg/mL (≈ 67.6 µM) and 64 µg/mL (≈ 135 µM), respectively.
As to `O=[N+]([O-])c1ccc(/C(Cn2nnc3ccccc32)=N\Nc2nc(-c3cc(C(F)(F)F)cc(C(F)(F)F)c3)cs2)cc1`, the MIC in [1] was 128 µg/mL (≈ 216 µM); in experiment [3] it was 32 µg/mL (≈ 54.1 µM); in [13], 128 µg/mL (≈ 216 µM). Also, the MBC in [1] stood at 256 µg/mL (≈ 433 µM). Further, the “diameter of the inhibition zone (DIZ)” value in experiment [2], in experiment [4] and in experiment [11] was “inactive” each time. The MFC came to 64 µg/mL (≈ 108 µM) in [3] and 256 µg/mL (≈ 433 µM) in experiment [13]. In addition, the figures for the zone of inhibition at 128 µg/disc in [5], in experiment [8] and in [9] were 17.9 mm, 19 mm and 15 mm, respectively. Besides, the Ratio in experiment [6] and in experiment [12] was 2 throughout. For the same molecule, the MBC99.9 entry in experiment [7], in [10] and in experiment [14] was “inactive” each time. The MIC result in experiment [7], in [10] and in experiment [14] was “inactive” in each case.

Broadly, the MIC is the lowest concentration that inhibits growth of the organism.
